Assay results published in ChEMBL document CHEMBL1154413, “In vitro activities of different inhibitors of bacterial transcription against Staphylococcus epidermidis biofilm” (Antimicrob Agents Chemother, 2007).
Converted amounts (≈) assume the structure as drawn. The source made the active and inactive calls. The calls are words filed in the database; no cut-off is given here.

Tests used:
[1] = test system: Staphylococcus epidermidis; assay: Antimicrobial activity against Staphylococcus epidermidis; assay type: functional
Procedure, shortened: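 S. epidermidis RP62A; broth microdilution per CLSI in Mueller-Hinton broth, inoculum 5 × 10^5 CFU/ml, 37°C for 24 h before reading. Triplicate.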

[2] = test system: Staphylococcus epidermidis; assay: Ratio of MBC for Staphylococcus epidermidis to MIC for Staphylococcus epidermidis; assay type: functional
Procedure, shortened: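 MBC obtained by extending the CLSI MIC assay (MHB, 5 × 10^5 CFU/ml, 37°C, 24 h): well portions serially diluted, spotted on MHB agar, incubated 37°C, read at 24 h as lowest concentration giving 0.1% survival. Triplicate.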

[3] = Inhibition of Staphylococcus epidermidis RNA polymerase mediated transcription
Procedure, shortened: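 Transcription measured on toluene-permeabilized S. epidermidis cells, endogenous DNA as template; [5-3H]UTP incorporation read out, concentration giving 50% inhibition calculated. Triplicate.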

[4] = test system: Staphylococcus epidermidis; assay: Inhibition of Staphylococcus epidermidis biofilm formation assessed as reduction of >2 log 10 bacterial count in biofilm after 24 hrs; assay type: functional, organism-based
Procedure, shortened: (§1)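 S. epidermidis RP62A biofilms grown 24 h at 37°C from 10^7 CFU/ml in MHB in polystyrene microtiter wells, rinsed, then exposed 24 h at 37°C without shaking to compound in MHB (1× to 16× MIC). Washed, lysed with DMSO, bacterial ATP read by luciferase/luciferin bioluminescence, converted to log10 CFU/well via calibration against plate counts; reduction versus unchallenged biofilm. Triplicate.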

[5] = test system: Staphylococcus epidermidis; assay: Inhibition of Staphylococcus epidermidis biofilm formation assessed as log 10 reduction of bacterial count in biofilm at 4 times MIC per well after 24 hrs; assay type: functional; procedure, shortened: as §1
[6] = test system: Staphylococcus epidermidis; assay: Inhibition of Staphylococcus epidermidis biofilm formation assessed as log 10 reduction of bacterial count in biofilm at 0.025 ug/ml per well after 24 hrs; assay type: functional; procedure, shortened: as §1

Structure (SMILES) | MIC [1] | IC50 [3] | MBC [1] | Ratio [2] | Activity [4] | Activity [5] | Activity [6]
CNC(=O)[C@@H](C)[C@H]1C(=O)/C(=C(O)/C=C/C(C)=C/[C@@H](C)[C@H]2O[C@@]3(C)O[C@H](C=C[C@@]34CO4)[C@@H]2C)C(=O)N1[C@@H]1CC[C@H](O)[C@H](C)O1 [STREPTOLYDIGIN] | 50 mg/L (≈ 83.2 µM) | 2.3 mg/L (≈ 3.83 µM) | 100 mg/L (≈ 166 µM) | 2 | inactive | – | –
O/N=C(\Nc1ccccc1)c1cccc(C(F)(F)F)c1 | 100 mg/L (≈ 357 µM) | 4.2 mg/L (≈ 15 µM) | 100 mg/L (≈ 357 µM) | 1 | – | 3 | –
CC(=O)Nc1c2sscc-2n(C)c1=O [THIOLUTIN] | 6.25 mg/L (≈ 27.4 µM) | > 100 mg/L | 12.5 mg/L (≈ 54.8 µM) | 2 | inactive | – | –
C=CCN1C(=O)/C(=C/c2ccc(-c3cccc(C(=O)O)c3)o2)SC1=S | 12.5 mg/L (≈ 33.7 µM) | 2.5 mg/L (≈ 6.73 µM) | 25 mg/L (≈ 67.3 µM) | 2 | inactive | 1.8 | –

More lines, main results first:

MIC [1] | IC50 [3] | Structure (SMILES) | MBC [1] | Ratio [2] | Activity [4] | Activity [5] | Activity [6]
12.5 mg/L (≈ 58.3 µM) | > 100 mg/L | CC(=O)Nc1c2sscc-2[nH]c1=O [HOLOMYCIN] | 50 mg/L (≈ 233 µM) | 4 | inactive | – | –
0.012 mg/L (≈ 0.0153 µM) | 0.07 mg/L (≈ 0.0891 µM) | CO[C@H]1/C=C/O[C@@]2(C)Oc3c(C)c(O)c4c(O)c(c5c(nc6cc(C)ccn65)c4c3C2=O)NC(=O)/C(C)=C\C=C\[C@H](C)[C@H](O)[C@@H](C)[C@@H](O)[C@@H](C)[C@H](OC(C)=O)[C@@H]1C [RIFAXIMIN] | 0.025 mg/L (≈ 0.0318 µM) | 2 | inactive | – | 1.5
0.012 mg/L (≈ 0.0137 µM) | 0.08 mg/L (≈ 0.0912 µM) | CO[C@H]1/C=C/O[C@@]2(C)Oc3c(C)c(O)c4c(O)c(c(/C=N/N5CCN(C6CCCC6)CC5)c(O)c4c3C2=O)NC(=O)/C(C)=C\C=C\[C@H](C)[C@H](O)[C@@H](C)[C@@H](O)[C@@H](C)[C@H](OC(C)=O)[C@@H]1C [RIFAPENTINE] | 0.025 mg/L (≈ 0.0285 µM) | 2 | inactive | – | 1.5
6.25 mg/L (≈ 16.8 µM) | 0.5 mg/L (≈ 1.34 µM) | CCOC(=O)c1c(NC(=O)Nc2ccccc2)sc2c1CCCCCC2 | > 100 mg/L | >18 | inactive | – | –
0.006 mg/L (≈ 0.00729 µM) | 0.04 mg/L (≈ 0.0486 µM) | CO[C@H]1/C=C/O[C@@]2(C)Oc3c(C)c(O)c4c(O)c(c(/C=N/N5CCN(C)CC5)c(O)c4c3C2=O)NC(=O)/C(C)=C\C=C\[C@H](C)[C@H](O)[C@@H](C)[C@@H](O)[C@@H](C)[C@H](OC(C)=O)[C@@H]1C [RIFAMPIN] | 0.006 mg/L (≈ 0.00729 µM) | 1 | inactive | – | –
25 mg/L (≈ 71.6 µM) | 2.3 mg/L (≈ 6.59 µM) | O/N=C(\Nc1cccc(Cl)c1)c1ccc(Cl)c(C(F)(F)F)c1 | 25 mg/L (≈ 71.6 µM) | 1 | – | 3 | –
